Legend:
Format in all cases: functional
HCT-15 [1] = experiment: Growth inhibition of human HCT-15 cells incubated for 48 hrs by sulforhodamine B assay
Summary of the method: (§1)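 NCI60 panel at the NCI Developmental Therapeutics Program. Only compounds active in the 10 µM screen went to dose-response testing. GI50, the concentration giving 50% of maximal inhibition of proliferation, and TGI, the concentration giving total growth inhibition, were derived from the dose-response curves.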

M14 = experiment: Growth inhibition of human M14 cells assessed as cell growth at 0.01 uM incubated for 48 hrs by sulforhodamine B assay relative to control; details: read-out: Activity
HOP-62 = experiment: Growth inhibition of human HOP-62 cells incubated for 48 hrs by sulforhodamine B assay; summary of the method: as §1
BT-549 = experiment: Growth inhibition of human BT-549 cells incubated for 48 hrs by sulforhodamine B assay; details: for CC50: read-out: LC50 (the source's name)
Summary of the method: (§2)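 NCI Developmental Therapeutics Program NCI60 panel. Compounds that were active in the 10 µM one-dose screen went on to dose–response testing. Growth at each concentration is expressed relative to untreated control (100%). GI50 (concentration giving 50% of maximal inhibition of proliferation) and TGI (concentration giving total growth inhibition) were derived from the curves.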

SK-OV-3 = experiment: Growth inhibition of human SK-OV-3 cells assessed as cell growth at 0.01 uM incubated for 48 hrs by sulforhodamine B assay relative to control; details: read-out: Activity
SW-620 = experiment: Growth inhibition of human SW-620 cells assessed as cell growth at 1 uM incubated for 48 hrs by sulforhodamine B assay relative to control; details: read-out: Activity
COLO 205 = experiment: Growth inhibition of human COLO 205 cells assessed as cell growth at 1 uM incubated for 48 hrs by sulforhodamine B assay relative to control; details: read-out: Activity; summary of the method: as §2
A549 = experiment: Growth inhibition of human A549/ATCC cells assessed as cell growth at 0.01 uM incubated for 48 hrs by sulforhodamine B assay relative to control; details: read-out: Activity; summary of the method: as §2
HCT-15 [2] = experiment: Growth inhibition of human HCT-15 cells assessed as cell growth at 0.1 uM incubated for 48 hrs by sulforhodamine B assay relative to control; details: read-out: Activity
A498 = experiment: Growth inhibition of human A498 cells incubated for 48 hrs by sulforhodamine B assay; details: for CC50: read-out: LC50 (the source's name); summary of the method: as §2
IGROV-1 = experiment: Growth inhibition of human IGROV-1 cells assessed as cell growth at 0.01 uM incubated for 48 hrs by sulforhodamine B assay relative to control; details: read-out: Activity
U-251 [3] = experiment: Growth inhibition of human U-251 cells assessed as cell growth at 100 uM incubated for 48 hrs by sulforhodamine B assay relative to control; details: read-out: Activity
UACC-257 [4] = experiment: Growth inhibition of human UACC-257 cells assessed as cell growth at 100 uM incubated for 48 hrs by sulforhodamine B assay relative to control; details: read-out: Activity
U-251 [5] = experiment: Growth inhibition of human U-251 cells incubated for 48 hrs by sulforhodamine B assay
Summary of the method: (§3)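 NCI DTP 60-line human tumour panel. Dose-response curves were run only for ligands active in the initial 10 µM screen. GI50 (concentration giving 50% of maximal inhibition of proliferation) and TGI (concentration giving total growth inhibition) were derived from these curves.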

Malme-3M = experiment: Growth inhibition of human Malme-3M cells assessed as cell growth at 0.01 uM incubated for 48 hrs by sulforhodamine B assay relative to control; details: read-out: Activity
SNB-75 = experiment: Growth inhibition of human SNB-75 cells assessed as cell growth at 100 uM incubated for 48 hrs by sulforhodamine B assay relative to control; details: read-out: Activity
MDA-MB-468 = experiment: Growth inhibition of human MDA-MB-468 cells assessed as cell growth at 0.01 uM incubated for 48 hrs by sulforhodamine B assay relative to control; details: read-out: Activity
TK-10 = experiment: Growth inhibition of human TK-10 cells assessed as cell growth at 100 uM incubated for 48 hrs by sulforhodamine B assay relative to control; details: read-out: Activity
UACC-257 [6] = experiment: Growth inhibition of human UACC-257 cells assessed as cell growth at 0.1 uM incubated for 48 hrs by sulforhodamine B assay relative to control; details: read-out: Activity
MDA-MB-435 = experiment: Growth inhibition of human MDA-MB-435 cells assessed as cell growth at 0.1 uM incubated for 48 hrs by sulforhodamine B assay relative to control; details: read-out: Activity
NCI-H23 = experiment: Growth inhibition of human NCI-H23 cells assessed as cell growth at 100 uM incubated for 48 hrs by sulforhodamine B assay relative to control; details: read-out: Activity
RPMI-8226 = experiment: Growth inhibition of human RPMI-8226 cells assessed as cell growth at 0.01 uM incubated for 48 hrs by sulforhodamine B assay relative to control; details: read-out: Activity
KM12 = experiment: Growth inhibition of human KM12 cells assessed as cell growth at 1 uM incubated for 48 hrs by sulforhodamine B assay relative to control; details: read-out: Activity
NCI-H522 = experiment: Growth inhibition of human NCI-H522 cells assessed as cell growth at 1 uM incubated for 48 hrs by sulforhodamine B assay relative to control; details: read-out: Activity
HCT-15 [7] = experiment: Growth inhibition of human HCT-15 cells assessed as cell growth at 1 uM incubated for 48 hrs by sulforhodamine B assay relative to control; details: read-out: Activity
OVCAR-8 = experiment: Growth inhibition of human OVCAR-8 cells assessed as cell growth at 100 uM incubated for 48 hrs by sulforhodamine B assay relative to control; details: read-out: Activity
NCI-H460 = experiment: Growth inhibition of human NCI-H460 cells incubated for 48 hrs by sulforhodamine B assay; summary of the method: as §1
HT-29 = experiment: Growth inhibition of human HT-29 cells assessed as cell growth at 0.1 uM incubated for 48 hrs by sulforhodamine B assay relative to control; details: read-out: Activity
RXF 393 = experiment: Growth inhibition of human RXF 393 cells incubated for 48 hrs by sulforhodamine B assay; details: for CC50: read-out: LC50 (the source's name); summary of the method: as §3
Hs-578T [8] = experiment: Growth inhibition of human Hs-578T cells assessed as cell growth at 1 uM incubated for 48 hrs by sulforhodamine B assay relative to control; details: read-out: Activity
SF-268 = experiment: Growth inhibition of human SF-268 cells assessed as cell growth at 0.01 uM incubated for 48 hrs by sulforhodamine B assay relative to control; details: read-out: Activity
K562 = experiment: Growth inhibition of human K562 cells incubated for 48 hrs by sulforhodamine B assay; summary of the method: as §1
OVCAR-4 = experiment: Growth inhibition of human OVCAR-4 cells assessed as cell growth at 0.1 uM incubated for 48 hrs by sulforhodamine B assay relative to control; details: read-out: Activity
Hs-578T [9] = experiment: Growth inhibition of human Hs-578T cells incubated for 48 hrs by sulforhodamine B assay; details: for CC50: read-out: LC50 (the source's name); summary of the method: as §1
MCF7 = experiment: Growth inhibition of human MCF7 cells assessed as cell growth at 100 uM incubated for 48 hrs by sulforhodamine B assay relative to control; details: read-out: Activity

## CN1CCc2nc3sc(C(N)=O)c(N)c3c(-c3cccs3)c2C1
HCT-15 [1]
  GI50: 3.31 µM
  LC50: > 100 µM
  TGI: > 100 µM
M14
  growth at 0.01 µM: 107%
HOP-62
  GI50: 3.27 µM
  LC50: > 100 µM
  TGI: > 100 µM
BT-549
  GI50: 3.26 µM
  TGI: 35.5 µM
  CC50: > 100 µM
SK-OV-3
  growth at 0.01 µM: 93%
SW-620
  growth at 1 µM: 116%
COLO 205
  growth at 1 µM: 69%
A549
  growth at 0.01 µM: 99%
HCT-15 [2]
  growth at 0.1 µM: 106%
A498
  GI50: 2.58 µM
  TGI: 7.27 µM
  CC50: > 100 µM
IGROV-1
  growth at 0.01 µM: 111%
U-251 [3]
  growth at 100 µM: 7%
UACC-257 [4]
  growth at 100 µM: 3%
U-251 [5]
  GI50: 3.18 µM
  LC50 (concentration killing 50% of cells): > 100 µM
  TGI: > 100 µM
Malme-3M
  growth at 0.01 µM: 104%
SNB-75
  growth at 100 µM: -40%
MDA-MB-468
  growth at 0.01 µM: 86%
TK-10
  growth at 100 µM: -6%
UACC-257 [6]
  growth at 0.1 µM: 105%
MDA-MB-435
  growth at 0.1 µM: 95%
NCI-H23
  growth at 100 µM: -30%
RPMI-8226
  growth at 0.01 µM: 108%
KM12
  growth at 1 µM: 82%
NCI-H522
  growth at 1 µM: 86%
HCT-15 [7]
  growth at 1 µM: 93%
OVCAR-8
  growth at 100 µM: 5%
NCI-H460
  GI50: 3.71 µM
  LC50: > 100 µM
  TGI: > 100 µM
HT-29
  growth at 0.1 µM: 104%
RXF 393
  GI50: 1.11 µM
  TGI: 3.63 µM
  CC50: > 100 µM
Hs-578T [8]
  growth at 1 µM: 91%
SF-268
  growth at 0.01 µM: 106%
K562
  GI50: 4.99 µM
  LC50 (concentration killing 50% of cells): > 100 µM
  TGI: > 100 µM
OVCAR-4
  growth at 0.1 µM: 107%
Hs-578T [9]
  GI50: 3.07 µM
  TGI: 21.7 µM
  CC50: > 100 µM
MCF7
  growth at 100 µM: 11%

## CCc1ccccc1NC(=O)c1sc2nc3c(cc2c1N)C(=O)CCC3
HCT-15 [1]
  GI50: 0.349 µM
  LC50: > 100 µM
  TGI: > 100 µM
M14
  growth at 0.01 µM: 90%
HOP-62
  GI50: 0.445 µM
  LC50: > 100 µM
  TGI: ≥ 100 µM
BT-549
  GI50: 27.4 µM
  TGI: > 100 µM
  CC50: > 100 µM
SK-OV-3
  growth at 0.01 µM: 104%
SW-620
  growth at 1 µM: 18%
COLO 205
  growth at 1 µM: -34%
A549
  growth at 0.01 µM: 97%
HCT-15 [2]
  growth at 0.1 µM: 74%
A498
  GI50: 0.18 µM
  TGI: 4 µM
  CC50: > 100 µM
IGROV-1
  growth at 0.01 µM: 108%
U-251 [3]
  growth at 100 µM: -15%
UACC-257 [4]
  growth at 100 µM: 25%
U-251 [5]
  GI50: 0.499 µM
  LC50 (concentration killing 50% of cells): > 100 µM
  TGI: 29.1 µM
Malme-3M
  growth at 0.01 µM: 100%
SNB-75
  growth at 100 µM: -19%
MDA-MB-468
  growth at 0.01 µM: 91%
TK-10
  growth at 100 µM: 13%
UACC-257 [6]
  growth at 0.1 µM: 79%
MDA-MB-435
  growth at 0.1 µM: 29%
RPMI-8226
  growth at 0.01 µM: 100%
KM12
  growth at 1 µM: 21%
NCI-H522
  growth at 1 µM: 34%
HCT-15 [7]
  growth at 1 µM: 30%
OVCAR-8
  growth at 100 µM: 10%
NCI-H460
  GI50: 0.345 µM
  LC50: > 100 µM
  TGI: > 100 µM
HT-29
  growth at 0.1 µM: 100%
RXF 393
  GI50: 0.163 µM
  TGI: 0.777 µM
  CC50: > 100 µM
Hs-578T [8]
  growth at 1 µM: 18%
SF-268
  growth at 0.01 µM: 103%
K562
  GI50: 0.203 µM
  LC50 (concentration killing 50% of cells): > 100 µM
  TGI: > 100 µM
OVCAR-4
  growth at 0.1 µM: 88%
Hs-578T [9]
  GI50: 0.302 µM
  TGI: > 100 µM
  CC50: > 100 µM
MCF7
  growth at 100 µM: 9%
